High-throughput results: PubChem, several laboratories
A selection: hits, their analogues and other compounds. The true share with any hit is near 3%.
GASC-1 inh: inhibitors of GASC-1 histone demethylase, primary screen, biochemical, fluorescence, DELFIA europium. 330,000 compounds, 0.069% hits. inhibition, % at 2.35 µM. GST-JMJD2C(1-420) H3K9me3 demethylation. Lysine-specific demethylase 4C (Homo sapiens), Q9H3R0. AID 2099, 2009;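 active means more than half of a compound's replicate wells show inhibition beyond 50%, single wells judged on their own value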;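 further: signal counts dimethyl H3K9 product captured on neutravidin plate; 0% = median of DMSO wells and 100% = 0.3 times that DMSO median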
GC-B act: human GC-B receptor activators, primary screen, HEK293 GC-B cells, cGMP TR-FRET, EC30 CNP; AID 1920062, 2024; 0% at EC30 CNP, 100% saturating CNP; 370,000 compounds, 0.11% hits; activation, % at 10 µM;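 active means activation at 10 µM reaching about 35% in either raw or pattern-adjusted values, limit read from the data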
Target sequence (P20594 whole entry, looked up): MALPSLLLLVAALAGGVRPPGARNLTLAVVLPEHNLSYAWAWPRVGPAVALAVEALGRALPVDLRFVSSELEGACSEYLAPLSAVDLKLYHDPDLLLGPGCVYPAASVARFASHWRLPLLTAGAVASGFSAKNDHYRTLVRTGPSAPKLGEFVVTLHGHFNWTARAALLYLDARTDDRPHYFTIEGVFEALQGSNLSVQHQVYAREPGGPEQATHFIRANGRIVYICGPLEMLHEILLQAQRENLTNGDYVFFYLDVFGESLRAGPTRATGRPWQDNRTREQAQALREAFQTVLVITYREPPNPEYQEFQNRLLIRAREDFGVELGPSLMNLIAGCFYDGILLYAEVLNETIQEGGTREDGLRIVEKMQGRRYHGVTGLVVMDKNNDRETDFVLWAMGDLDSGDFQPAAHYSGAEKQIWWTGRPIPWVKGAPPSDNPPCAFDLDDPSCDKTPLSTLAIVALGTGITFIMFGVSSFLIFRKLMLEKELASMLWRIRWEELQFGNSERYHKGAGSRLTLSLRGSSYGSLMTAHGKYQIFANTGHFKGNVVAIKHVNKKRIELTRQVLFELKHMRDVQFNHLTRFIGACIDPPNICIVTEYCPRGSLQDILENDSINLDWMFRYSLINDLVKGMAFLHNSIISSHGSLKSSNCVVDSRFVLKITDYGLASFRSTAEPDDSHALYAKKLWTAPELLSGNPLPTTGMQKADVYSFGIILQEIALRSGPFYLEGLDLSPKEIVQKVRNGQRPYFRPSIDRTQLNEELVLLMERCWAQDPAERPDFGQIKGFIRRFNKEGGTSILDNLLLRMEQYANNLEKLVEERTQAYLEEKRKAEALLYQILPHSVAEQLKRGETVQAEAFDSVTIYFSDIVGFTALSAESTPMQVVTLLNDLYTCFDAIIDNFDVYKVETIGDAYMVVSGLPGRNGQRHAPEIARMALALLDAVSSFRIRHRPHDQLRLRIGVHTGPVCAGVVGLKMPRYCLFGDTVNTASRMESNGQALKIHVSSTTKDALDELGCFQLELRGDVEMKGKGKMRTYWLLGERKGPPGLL
GRIN3A LBD mod: binders of NR3A ligand-binding domain, primary screen, biophysical, differential scanning fluorimetry, uHTS; 340,000 compounds, 2.5% hits; Tm shift relative to glycine control, % at 25 µM; NR3A LBD differential scanning fluorimetry, Tm shift; 0% = protein alone, 100% = glycine-bound protein; AID 1259313, 2017;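 active means melting temperature shift of at least 10% of the positive control shift, at one fixed dose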
aDG glyco act: activators of alpha-DG glycosylation, primary screen, uHTS, Pro5-aDG cells, AlphaScreen | alpha-DG glycosylation AlphaScreen (IIH6); 0% Pro5, 100% B10-LARGE cell signal | activation, % at 10 µM | 360,000 compounds, 0.22% hits;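 active means activation of at least 8% versus controls, or a plate z-score of at least 8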;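 further: Pro5 are CHO cells carrying HIG-tagged alpha-DG that lacks glycosylation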
GC-A act: GC-A stimulated cGMP production enhancers – HEK293 GC-A cells, cGMP TR-FRET, EC30 ANP, primary screen; Atrial natriuretic peptide receptor 1 (Homo sapiens), P16066; 0% at EC30 ANP, 100% saturating ANP; activation, % at 10 µM; 370,000 compounds, 0.14% hits; AID 1671463, 2021; in the data active means activation above about 40%
Hep lipid drop: inhibitors of hepatocyte lipid droplet formation, primary screen, imaging, high-throughput imaging, BODIPY stain; AML12 mouse hepatocytes, oleate lipid droplets; inhibition, % at 6.5 µM; 240,000 compounds, 0.4% hits; AID 1656, 2009;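 active means lipid droplet intensity inhibited by at least 50%, with more than 500 cells counted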
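Material: mouse AML12 hepatocyte cell line, fixed after treatment; Timing: compound with oleate, overnight; Technique: high-content imaging of BODIPY-stained droplets and DAPI nuclei; Probe or stimulus: oleate, 100 µM final; Dosing: compound at 6.5 µM only.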
* = called active by the depositor; · = no result shown.

SMILES	GASC-1 inh	GC-B act	GRIN3A LBD mod	aDG glyco act	GC-A act	Hep lipid drop
CCN(CC)C(=O)CC[C@@H]1CC[C@]2(CCCN(Cc3ccccn3)C2)O1	·	2	·	·	3	·
O=C(O)CNS(=O)(=O)c1ccc(Br)s1	-1	-7	-2	0	1	-12
COc1ccc(Br)cc1CN(C)CC(=O)NCc1ccc(F)cc1	53*	2	0	0	-13	-16
CN(C)c1ccc(C=Cc2nccc3ccccc23)cc1	·	-15	·	0	11	·
CC(OC(=O)c1ccc([N+](=O)[O-])o1)C(=O)Nc1nc(-c2ccc(F)c(F)c2)cs1 (stereo unspecified)	·	-2	15*	0	24	·
COc1ccc(/C=C2\SC(N3CCc4ccccc4C3)=NC2=O)cc1	4	-18	12*	0	-26	1
CN1C(C(=O)NCc2ccccc2)CC2Cn3c(nc4cc5ccccc5cc43)C21 (stereo unspecified)	1	0	12*	0	2	15
COc1cccc(/C=C/C(=O)c2cccc([N+](=O)[O-])c2)c1OC	-36	-5	10*	0	-15	-12
O=C(CCNC(=O)C1CCN(S(=O)(=O)c2ccccc2)CC1)NCc1ccc(Cl)cc1	2	-3	1	-1	-1	-2
Oc1cccc2c(NC(=S)Nc3ccc(SC(F)F)cc3)cccc12	-1	-2	25*	-1	0	10
O=c1c(-c2c(O)cc(O)c3c(=O)cc(-c4ccc(O)cc4)oc23)c(-c2ccc(O)cc2)oc2cc(O)cc(O)c12	·	-9	27*	0	1	20
COc1ccc(C(C(=O)N(C)C2CCCC2)N(Cc2ccc(F)cc2)C(=O)c2csc3ccc(Cl)cc23)cc1OC (stereo unspecified)	·	-18	·	·	-17	·
FC(F)(F)c1cc(-c2ccccc2)nc(N2CCCCCC2)n1	1	3	11*	0	-3	-2
Cc1cc(C)nc(N/N=C/c2ccccc2OCc2ccc(Br)cc2)n1	-1	-3	1	0	1	-2
N#CCC(=O)Nc1ccc(C(=O)OC(C(=O)Nc2cc(C(F)(F)F)ccc2Cl)c2ccccc2)cc1 (stereo unspecified)	0	-3	29*	0	-8	·
N/C(=N\OC(=O)c1ccc(Cl)cc1Cl)c1ccncc1	-1	-6	-1	0	43*	13
COc1ccc([C@H]2C[C@H](O)[C@@H](n3cc(C4CC4)nn3)CN2C(=O)C2CCCCC2)cc1	·	7	·	0	-4	·
CN1CCCN(S(=O)(=O)c2ccc3c(c2)CCC(=O)N3)CC1	·	-1	·	·	4	·
O=C(c1ccccc1I)N1CCC(Oc2cccnc2)CC1	·	0	·	·	4	·
C#CCNC(=O)C[C@H]1C[C@@]2(C(=O)OC)C(=C[C@H](C(C)C)O[C@@H]2C2CC2)N(CCc2ccc(OC)c(OC)c2)C1=O	·	0	·	·	-1	·
c1ccc(Cc2cnc(N3CCN(Cc4ccc5c(c4)OCCO5)CC3)nc2)cc1	·	2	·	·	2	·
Cc1ccccc1NC(=O)c1cc(C(=O)c2cc(Cl)ccc2O)cn(-c2ccccc2C)c1=O	12	2	14*	0	-4	-1
Cc1cccc(NC(=O)Cn2nnc(-c3ccccc3F)n2)c1C	·	3	·	·	5	·
O=C(N/N=C/c1ccccc1)c1ccc(NC(=O)c2ccc(F)cc2)cc1	-3	0	33*	0	-2	-1
C=CCN(c1ccc(C(=O)NCCCn2ccnc2)cc1)S(C)(=O)=O	-8	6	0	0	0	10
SMILES	GASC-1 inh	GC-B act	GRIN3A LBD mod	aDG glyco act	GC-A act	Hep lipid drop
CCOC(=O)C(C)Sc1nc2c(c(=O)[nH]c(=O)n2C)n1C/C=C(/C)Cl (stereo unspecified)	-13	2	11*	0	-3	·
C[C@@H](NC(=O)c1ncn2c1c(=O)[nH]c1ccc(Br)cc12)c1ccccc1	·	40*	·	0	20	·
CCOC(=O)c1cn(-c2c(Cl)cccc2Cl)c2cc(Cl)c([N+](=O)[O-])cc2c1=O	-10	2	-5	0	4	8
CCOc1ccc(NC(=O)CC2C(=O)N(C)C(=S)N2CCCc2ccccc2)cc1 (stereo unspecified)	-1	-3	7	0	-2	-5
O=C(NC1CCCC1)[C@@H]1CCCN1C(=O)[C@@H](NS(=O)(=O)c1ccc(F)cc1F)C1CCCCC1	·	1	·	·	1	·
Cc1ccc(C)c(N2CCN(C(=O)C3CCN(c4nnc(N5CCCC5=O)s4)CC3)CC2)c1	12	0	2	1	2	·
COc1c(/C=N/Nc2ccc([N+](=O)[O-])cc2[N+](=O)[O-])c(C)nn1-c1ccccc1	12	-9	-9	0	-1	·
COc1ccc(C2CC3CN(C4CCCCC4)C(=O)C3N2C)cc1 (stereo unspecified)	·	2	·	·	-2	·
CCOc1cc(NC(=S)NCCOC)c(OCC)cc1NC(=O)c1cccs1	69*	-5	3	·	0	-4
CC(C)(C)c1ccc(-c2nnc(SCC(=O)c3ccc([N+](=O)[O-])cc3)n2-c2ccc(Cl)cc2)cc1	·	9	·	·	3	·
NS(=O)(=O)c1ccc(NC(=S)Nc2ccc(OCc3ccccc3)cc2)cc1	-1	5	12*	0	2	-3
Cc1cccnc1NC(=O)c1ccccc1-c1ccccc1C(=O)Nc1ncccc1C	-11	-4	-1	0	-2	-29
CCCC(=O)N1CCC[C@]2(CC[C@@H](CCC(=O)N(CC)CC)O2)C1	·	6	·	·	0	·
Cc1cccc2cc3c(N)c(C#N)sc3nc12	-3	-8	36*	0	-7	·
COc1ccc(CC(=O)N2CCc3cc(OC)c(OC)cc3C2O)cc1OC (stereo unspecified)	-1	4	10*	0	6	-1
Fc1ccccc1-c1nc(NC2CCCC2)c2ccccc2n1	-3	16	-2	2	9	8
O=C(/C=C/Nc1ccccc1F)c1ccc(Br)cc1	6	0	-3	0	7	1
O=C(OCc1ccccc1)N1CCC2CC1c1ccc(N3CCN(Cc4ccccc4)CC3)cc12 (stereo unspecified)	·	4	·	·	0	·
O=C(Nc1cnn(Cc2ccc(F)cc2)c1)C(c1ccccc1)c1ccccc1	-5	0	20*	1	-5	-5
